The text below walks through data of ChEMBL document CHEMBL1137655, “Isoxyl activation is required for bacteriostatic activity against Mycobacterium tuberculosis” (2007).

In experiment [1] the test system is Mycobacterium tuberculosis. The experiment is described as follows: Antimycobacterial activity against Mycobacterium tuberculosis MT1K ISO-R33 mutant overexpressing ethA gene by colorimetric resazurin microtiter assay. It is filed as functional. Put shortly: (§1)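 Resazurin colorimetric microtiter MIC in 7H9-ADC broth with 2% DMSO at 37°C; strains carry empty pVV16 or pVVethA complementation vector; ISO tested up to 40 μg/ml, highest soluble level.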
Background: Alamar Blue is a resazurin reagent that responds to reducing activity.

The test system of experiment [2] is Mycobacterium tuberculosis. Put plainly: Antimycobacterial activity against Mycobacterium tuberculosis MT1K ISO-R22 mutant overexpressing ethA gene by colorimetric resazurin microtiter assay. In kind it is functional. The method, boiled down:
as §1

In experiment [3] the test system is Mycobacterium tuberculosis. The experiment is described as follows: microbe, parasite or virus in culture. The following applies: H37Rv ATCC 25618.
The test system of experiment [4] is Mycobacterium tuberculosis. The experiment is described as follows: Antimycobacterial activity against Mycobacterium tuberculosis MT1K ISO-R33 mutant expressing VV16 plasmid by colorimetric resazurin microtiter assay. It is filed as functional. Put shortly: as §1
Experiment [5] has as its system Mycobacterium tuberculosis. Put plainly: Antimycobacterial activity against Mycobacterium tuberculosis MT1K ISO-R22 mutant expressing VV16 plasmid by colorimetric resazurin microtiter assay. It is filed as functional. Put shortly: as §1
Experiment [6] concerns Mycobacterium tuberculosis. Put plainly: Ratio of MIC for wild-type Mycobacterium tuberculosis H37Rv expressing VV16 plasmid to MIC for Mycobacterium tuberculosis H37Rv overexpressing ethA gene. In kind it is functional. Put shortly: (§2)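 Ratio of resazurin microtiter MICs in 7H9-ADC broth for H37Rv carrying pVVethR or pVVethA versus empty pVV16; ethA strain run at 32°C, ethR at 37°C.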

Experiment [7] has as its system Mycobacterium tuberculosis. Put plainly: Ratio of MIC for Mycobacterium tuberculosis H37Rv overexpressing ethR gene to MIC for wild-type Mycobacterium tuberculosis H37Rv expressing VV16 plasmid. In kind it is functional. Put shortly:
as §2

Experiment [8] relates to Mycobacterium tuberculosis. Put plainly: Antimycobacterial activity against Mycobacterium tuberculosis H37Rv ATCC 25618 overexpressing ethR gene by colorimetric resazurin microtiter assay. It is filed as functional. The method, boiled down:
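Resazurin colorimetric microtiter MIC in 7H9-ADC broth at 37°C, for H37Rv carrying ethR on pVV vector; ISO tested up to 40 μg/ml, the solubility limit.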

In brackets after ≈: the same amount, converted by molar mass.

As to `CC(C)CCOc1ccc(NC(=S)Nc2ccc(OCCC(C)C)cc2)cc1` [TIOCARLIDE], the MIC was 5 µg/mL (≈ 12.5 µM) in experiment [1]; 5 µg/mL (≈ 12.5 µM) in experiment [2]; 2.5 µg/mL (≈ 6.24 µM) in experiment [3]; more than 40 µg/mL in experiment [4]; more than 40 µg/mL in experiment [5]; more than 40 µg/mL in experiment [8]. Also, the figures for the “fold change (FC)” value in experiment [6] and in experiment [7] were 2 and 8, respectively.
